Published values pooled from the literature.
Protocols differ between the studies behind these lines.
CYP3A7: Cytochrome P450 3A7 (CYP3A7, Homo sapiens, UniProt P24462)

The IC50 of `C=C(C)[C@@]12O[C@@]3(/C=C/C=C/C=C/CCC)O[C@@H]1[C@@H]1[C@@H]4O[C@]4(CO)[C@@H](O)[C@]4(O)C(=O)C(C)=C[C@H]4[C@@]1(O3)[C@H](C)[C@H]2OC(=O)/C=C/c1ccc(O)c(OC)c1` is reported as over 0.034 µM (MT4; cell growth or viability, ATP luminescence; 96 h).
`O=C(O)C(F)(F)C(F)(F)C(F)(F)C(F)(F)C(F)(F)C(F)(F)C(F)(F)F` gave an inhibition of 35.8% (CYP3A7; enzyme activity, inhibitor; 100 µM, pH 7.4).
For `O=C(c1ccc(F)cc1F)N1CCC(NCCSC(c2ccc(F)cc2)c2ccc(F)cc2)CC1`, the compound remaining was about 30% (metabolic stability; mouse, liver microsomes; 10 µM, 1 h, pH 7.4).
`CCCCCC/C=C/CC(=O)O[C@@]12[C@H](OC(=O)c3ccccc3)[C@@H](C)[C@@]3(O)[C@@H](C=C(CO)C[C@]4(O)C(=O)C(C)=C[C@@H]34)[C@@H]1C2(C)C` has a CC50 of over 7 µM (MT4; cell growth or viability, ATP luminescence).
For `CC[C@H](C)[C@H]1C(=O)N2CCC[C@H]2C(=O)O[C@H](C(C)(C)C)C[C@@H](C)C[C@H](O)CC2=N[C@@H](CCC(=O)N[C@@H](Cc3ccc(OC)cc3)C(=O)N(C)[C@@H](C)C(=O)N1C)CS2`, the compound remaining was 100% (metabolic stability; female CD-1 mouse, liver microsomes; 1 µM, 0 h, pH 7.4).
`O=S(=O)(O)C(F)(F)C(F)(F)C(F)(F)C(F)(F)C(F)(F)C(F)(F)C(F)(F)C(F)(F)F` has an IC50 of 20.4 µM (CYP3A7; enzyme activity, inhibitor, fluorescence).
With `CCCCCCCCCC(=O)O[C@@]12[C@H](OC(=O)c3ccccc3)[C@@H](C)[C@]3(O)[C@@H]4C=C(C)C(=O)[C@@]4(O)[C@H](O)C(CO)=C[C@H]3[C@@H]1C2(C)C` the CC50 was over 7 µM (MT4; cell growth or viability, ATP luminescence).
For `COC(=O)N[C@H](C(=O)NN(CC[C@@]1(Cc2ccccc2)C(=O)N([C@H]2c3ccccc3C[C@H]2O)C[C@@H]1O)Cc1ccc(Br)cc1)C(C)(C)C`, the CC50 was over 50 µM (MT4; cell growth or viability, XTT; 5 days).
With `Cc1ncc2n1-c1ccc(Cl)cc1C(c1ccccc1F)=NC2` the compound remaining was 0.3% (metabolic stability; Sprague-Dawley rat, hepatocytes; 1 µM, 4 h).
With `C=C(C)[C@@]1(O)[C@H](OC(=O)/C=C/C=C/CCCCC)[C@@H]2[C@@H]3O[C@]3(CO)[C@@H](O)[C@]3(O)C(=O)C(C)=C[C@H]3[C@@]2(O)[C@H](C)[C@H]1OC(=O)/C=C/c1ccccc1` the IC50 was over 0.034 µM (MT4; cell growth or viability, ATP luminescence; 96 h).
The compound remaining of `N=c1c2c(-c3ccccc3)c(-c3ccccc3)n(Cc3ccccc3)c2ncn1[C@H]1CC[C@H](O)CC1` is reported as 103% (metabolic stability; CD-1 mouse, hepatocytes; 1 µM, 4 h).
With `O=S(=O)(O)C(F)(F)C(F)(F)C(F)(F)C(F)(F)C(F)(F)C(F)(F)F` the inhibition was 48.8% (CYP3A7; enzyme activity, inhibitor; 100 µM, pH 7.4).
With `C=C(C)[C@@]12O[C@@]3(/C=C/C=C/C=C/CCC)O[C@@H]1[C@@H]1[C@@H]4O[C@]4(CO)[C@@H](O)[C@]4(O)C(=O)C(C)=C[C@H]4[C@@]1(O3)[C@H](C)[C@H]2OC(=O)c1ccccc1` the IC50 was over 0.034 µM (MT4; cell growth or viability, ATP luminescence; 96 h).
`COC(=O)N[C@H](C(=O)NN(CC[C@@]1(Cc2ccccc2)C(=O)N([C@H]2c3ccccc3C[C@H]2O[Si](C)(C)C(C)(C)C)C[C@@H]1O[Si](C)(C)C(C)(C)C)Cc1ccc(Br)cc1)C(C)(C)C` has a CC50 of over 50 µM (MT4; cell growth or viability, XTT; 5 days).
For `C=C(C)[C@@]12O[C@@]3(/C=C/C=C/C=C/CCC)O[C@@H]1[C@@H]1[C@@H]4O[C@]4(CO)[C@@H](O)[C@]4(O)C(=O)C(C)=C[C@H]4[C@@]1(O3)[C@H](C)[C@H]2OC(=O)/C=C/c1ccccc1`, the IC50 was over 0.034 µM (MT4; cell growth or viability, ATP luminescence; 96 h).
For `CCCC/C=C/C=C/CC(=O)O[C@@]12[C@H](OC(=O)c3ccccc3)[C@@H](C)[C@@]3(O)[C@@H](C=C(CO)C[C@]4(O)C(=O)C(C)=C[C@@H]34)[C@@H]1C2(C)C`, the CC50 was over 7 µM (MT4; cell growth or viability, ATP luminescence).
`C=C(C)[C@@]12O[C@@]3(/C=C/C=C/CCCCC)O[C@@H]1[C@@H]1[C@@H]4O[C@]4(CO)[C@@H](O)[C@]4(O)C(=O)C(C)=C[C@H]4[C@@]1(O3)[C@H](C)[C@H]2OC(=O)/C=C/c1ccc(O)c(OC)c1` has an IC50 of over 0.034 µM (MT4; cell growth or viability, ATP luminescence; 96 h).
`CC[C@H](C)[C@H]1C(=O)N2CCC[C@H]2C(=O)O[C@H](C(C)(C)C)C[C@@H](C)C[C@H](O)[C@H](C)C2=N[C@H](CCC(=O)N[C@@H](Cc3ccc(OC)cc3)C(=O)N(C)[C@@H](C)C(=O)N1C)CS2` has a compound remaining of 100% (metabolic stability; female CD-1 mouse, liver microsomes; 1 µM, 0 h, pH 7.4).
With `C=C(C)[C@]1(O)C[C@@H](C)[C@@]2(O)[C@@H]([C@H]3O[C@@]4([C@H](O)[C@]3(O)COC(=O)c3ccccc3)[C@@H](OC(=O)/C=C/C=C/C=C/CCC)[C@@H](C)C[C@@H]24)[C@H]1O` the IC50 was over 0.034 µM (MT4; cell growth or viability, ATP luminescence; 96 h).
`Cc1ncc2n1-c1ccc(Cl)cc1C(c1ccccc1F)=NC2` gave a compound remaining of under 7% (metabolic stability; male rat, liver microsomes; 1 µM, 30 min).
